From ChEMBL document CHEMBL4229360, “Antimalarial agents against both sexual and asexual parasites stages: structure-activity relationships and biological studies of the Malaria Box compound 1-[5-(4-bromo-2-chlorophenyl)furan-2-yl]-N-[(piperidin-4-yl)methyl]methanamine (MMV019918) and analogues” (Eur J Med Chem, 2018)
pIC50: −log10 of the molar value. The source made the active and inactive calls. The rule behind the calls is not given here.

How the values were obtained:
[1] = test system: Plasmodium falciparum; experiment: Gametocytocidal activity against Plasmodium falciparum NF54 HGL gametocytes assessed as inhibition of parasite viability after 72 hrs by ONE-Glo reagent based luminescence assay; type: functional, organism-based
Outline: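 NF54 gametocytes raised in 5% haematocrit RPMI1640/10% human serum, with 50 mM NAG on days 4–9. Mainly stage IV gametocytes isolated on day 11 by Percoll gradient and seeded at 5000 cells/well, final DMSO 0.1%. Incubated 72 h at 37 °C, 3% O2, 4% CO2; viability by ONE-Glo luminescence.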

[2] = Cytotoxicity against mouse NIH/3T3 cells after 24 hrs by neutral red uptake assay; type: cell-based, NIH3T3; details: read-out: TC50
Outline: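 NIH3T3 cells exposed for 24 h; viability by neutral red uptake. Mean of three experiments, six replicates each.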

[3] = test system: Plasmodium berghei; experiment: (§1) Antimalarial activity against liver stage form of mCherry expressing Plasmodium berghei ANKA sporozoites infected in mouse primary hepatocytes assessed as reduction in parasite size at 0.0625 to 4 uM administered 2 hrs post infection and measured after 48 hrs post infection with medium change at 24 hrs post infection by fluorescent microscopic analysis; type: functional, organism-based
Outline: (§2)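 Parasite number and size in unfixed cells by automated microscopy at 48 hpi. Detached cells collected at 65 hpi, counted by fluorescence microscopy, expressed as % of 48 h parasite number. n = 4; one-way ANOVA with Dunnett's test.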

[4] = test system: Plasmodium berghei; experiment: as §1, with “inhibition of detached cell formation rate” for “reduction in parasite size”; type: functional, organism-based; outline: as §2
[5] = Cardiotoxicity in Langendorff perfused Wistar rat heart assessed as frequency of heart rate at 10 uM by electrocardiography (reference value: 247.05 to 275.90 bpm); type: toxicity, tissue-based
[6] = Cardiotoxicity in Langendorff perfused Wistar rat heart assessed as cycle length interval time at 1 uM by electrocardiography (reference value: 217.15 to 242.23 milliseconds); type: toxicity, tissue-based
[7] = Cardiotoxicity in Langendorff perfused Wistar rat heart assessed as cycle length interval time at 3 uM by electrocardiography (reference value: 217.15 to 242.23 milliseconds); type: toxicity, tissue-based
[8] = Cardiotoxicity in Langendorff perfused Wistar rat heart assessed as PQ interval time at 3 uM by electrocardiography (reference value: 41.13 to 42.63 milliseconds); type: toxicity, tissue-based
[9] = Cardiotoxicity in Langendorff perfused Wistar rat heart assessed as QRS interval time at 0.1 uM by electrocardiography (reference value: 13.31 to 14.35 milliseconds); type: toxicity, tissue-based
[10] = Cardiotoxicity in Langendorff perfused Wistar rat heart assessed as QRS interval time at 1 uM by electrocardiography (reference value: 13.31 to 14.35 milliseconds); type: toxicity, tissue-based
[11] = Cardiotoxicity in Langendorff perfused Wistar rat heart assessed as QRS interval time at 10 uM by electrocardiography (reference value: 13.31 to 14.35 milliseconds); type: toxicity, tissue-based
[12] = Cardiotoxicity in Langendorff perfused Wistar rat heart assessed as QTc interval time at 3 uM by electrocardiography (reference value: 76.45 to 80.07 milliseconds); type: toxicity, tissue-based
[13] = Cardiotoxicity in Langendorff perfused Wistar rat heart assessed as QTc interval time at 10 uM by electrocardiography (reference value: 76.45 to 80.07 milliseconds); type: toxicity, tissue-based
[14] = biological target: T1, Phosphoethanolamine N-methyltransferase (Plasmodium falciparum) (UniProt Q8IDQ9); experiment: Inhibition of plasmodium falciparum phosphoethanolamine N-methyltransferase expressed in Escherichia coli assessed as remaining enzyme activity at 100 uM using phosphoethanolamine as substrate and [methyl-14C] SAM by radiochemical assay
T1 sequence (whole entry): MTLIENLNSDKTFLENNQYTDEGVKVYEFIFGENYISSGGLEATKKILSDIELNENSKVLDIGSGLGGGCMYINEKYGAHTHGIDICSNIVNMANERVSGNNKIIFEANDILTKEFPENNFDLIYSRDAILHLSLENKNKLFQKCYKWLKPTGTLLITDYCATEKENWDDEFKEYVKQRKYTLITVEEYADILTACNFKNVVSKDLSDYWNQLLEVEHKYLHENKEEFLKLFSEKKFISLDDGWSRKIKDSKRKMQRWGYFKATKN
Outline: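 Recombinant PfPMT purified from E. coli, 2 μg per 100 μL reaction. Buffer 0.1 M HEPES-KOH pH 8.0, 2 mM Na2EDTA, 10% glycerol, 5% DMSO, with 30 μM SAM (100 nCi [methyl-14C]SAM) and 55 μM phosphoethanolamine; radiochemical read-out.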

Clc1ccc(-c2ccc(CNCC3CCNCC3)o2)c(-c2ccccc2)c1
pIC50 [1]: 7.37 | CC50 at 24 h [2]: 20 µM | Activity [3]: inactive | Activity [4]: inactive | Activity [5]: 259.41 bpm | Time [6]: 217.02 ms | Time [7]: 216.73 ms | Time [8]: 45.47 ms | Time [9]: 14.2 ms | Time [10]: 13.7 ms | Time [11]: 17.91 ms | Time [12]: 78.56 ms | Time [13]: 83.77 ms | Activity [14]: 30%
